Assay results collected from several papers.
Organism: Pseudomonas aeruginosa
Effect on: microbial growth

Structure (SMILES) | technique | strain | time | setting | MIC
C[C@H]1COc2c(N3CCN(C)CC3)c(F)cc3c(=O)c(C(=O)O)cn1c23 | agar dilution | ATCC27 | – | – | 1 µg/mL
COc1c(C(=O)Nc2ccc(C(=O)O)cc2)ccc2nc(-c3cc(NC(=O)C(CC(N)=O)NC(=O)c4ccc(NC(=O)c5ccc(C#N)cc5)cc4)cn3C)[nH]c12 (stereo not shown) | – | PA14 | – | – | > 64 µg/mL
CC1=NN(CNC(=O)c2ccccn2)C(=O)C1=NNn1c(-c2ccccc2)nc2ccccc2c1=O | broth dilution | – | 24 h | – | 52 µM
O=C(CCCCCCCC[P+](c1ccccc1)(c1ccccc1)c1ccccc1)Nc1cc(O)c(O)c(O)c1.[Br-] | broth dilution | ATCC27853 | 18 h | – | > 32 µg/mL
COC1CN(Cc2ccc3cc4c(c(O)c3c2)C(=O)C2=C(O)[C@]3(O)C(=O)C(C(N)=O)=C(O)[C@@H](N(C)C)[C@@H]3C[C@@H]2C4)C1 | broth dilution | ATCC27853 | – | – | 32 µg/mL
Cc1cccc2nc(-c3ccc([N+](=O)[O-])o3)[nH]c12 | broth dilution | ATCC27853 | – | – | > 64 µg/mL
CCCCCCC/C=C/C(=O)N1C(=O)/C(=C(\O)c2ccncc2)C(=O)C1CC(C)C (stereo not shown) | – | PA01 | – | – | > 200 µg/mL
CC1=NN(CNc2ccc(Cl)cc2)C(=O)C1=NNn1c(-c2ccccc2)nc2ccccc2c1=O | broth dilution | – | 24 h | – | 51.5 µM
Clc1ccc(-c2nc3ccccc3n2Cc2ccccc2)cc1Cl | broth dilution | ATCC27853 | – | – | 256 µg/mL
NC[C@@H]1CN[C@H](CNC(=O)c2cc3ccc(-c4ccc(F)cc4)cc3[nH]2)C1 | broth dilution | PAO1 | – | – | 25 µg/mL
Cc1ccc(C)n1-c1ccc(-c2nnc(-c3cccc([N+](=O)[O-])c3)[nH]2)cc1 | broth dilution | ATCC10145 | 18 h | – | 250 µg/mL
CC(C)OCCNc1nc(Cl)c2c(c1O)C(=O)C1=C(O)[C@]3(O)C(=O)C(C(N)=O)=C(O)[C@@H](N(C)C)[C@@H]3C[C@@H]1C2.Cl.Cl.Cl | broth dilution | ATCC27853 | – | – | > 32 µg/mL
Cc1cc(C#N)ccc1C(=O)Nc1ccc(C(=O)N[C@@H](CC(N)=O)C(=O)Nc2ccc(C(=O)Nc3ccc(C(=O)Nc4ccc(C(=O)O)cc4)c(O)c3OC(C)C)cc2)cc1 | – | PA14 | – | – | 8 µg/mL
CCCCCCC#Cc1cncc(-c2nnc(SCc3ccc(Cl)cc3)n2C)c1 | – | – | – | – | ≥ 20 µg/mL
O=c1cc(-c2ccc(O)cc2)oc2cc(O)cc(O)c12 | broth dilution | PAO1 | – | – | 128 µg/mL
CN(C)Cc1ccc2cc3c(c(O)c2c1)C(=O)C1=C(O)[C@]2(O)C(=O)C(C(N)=O)=C(O)[C@@H](N(C)C)[C@@H]2C[C@@H]1C3 | broth dilution | ATCC27853 | – | – | 32 µg/mL
Fc1ccc(NCc2ccc(Oc3ccccn3)cc2)cc1 | – | – | – | – | > 12.5 µg/mL
C=CCn1c(-c2ccc(Cl)c(Cl)c2)nc2ccccc21 | broth dilution | ATCC27853 | – | – | 512 µg/mL
CC1(C)SC2C(NC(=O)C(NC(=O)C3=C(O)C(Cc4ccsc4)NC3=O)c3ccccc3)C(=O)N2C1C(=O)O (stereo not shown) | – | – | – | – | 25 µg/mL
CC1(C)S[C@@H]2[C@H](NC(=O)C(C(=O)O)c3ccccc3)C(=O)N2[C@H]1C(=O)O (stereo partly shown) | broth dilution | – | – | clinical isolate | > 200 µM
CN(C)c1nc(NC(=O)CNC(C)(C)C)c(O)c2c1C[C@H]1C[C@H]3[C@H](N(C)C)C(O)=C(C(N)=O)C(=O)[C@@]3(O)C(O)=C1C2=O.Cl | broth dilution | ATCC27853 | – | – | > 32 µg/mL
C[C@@H](O)[C@H]1C(=O)N2C(C(=O)O)=C(S[C@@H]3CN[C@H](C(=O)N(C)C)C3)[C@H](C)[C@H]12 | broth dilution | – | 24 h | – | 0.25 µg/mL
CC1(C)S[C@@H]2[C@H](NC(=O)[C@H](N)c3ccccc3)C(=O)N2[C@H]1C(=O)O | – | – | – | – | > 200 µg/mL
COc1c(C)c(OCc2ccccc2)c(C)c(O)c1C(=O)/C=C/c1ccccc1 | broth dilution | ATCC27853 | – | – | 5000 µg/mL
CC(C)Oc1c(NC(=O)c2ccc(NC(=O)[C@H](CC(N)=O)NC(=O)c3ccc(NC(=O)C(C)Sc4ccc(C#N)cc4)cc3)cc2)ccc(C(=O)Nc2ccc(C(=O)O)cc2)c1O (stereo partly shown) | – | PA14 | – | – | > 64 µg/mL

Structure (SMILES) | technique | strain | time | setting | MIC
CCCCCCCC(=O)Oc1c(C)c(O)c(C(=O)/C=C/c2ccccc2)c(OC)c1C | broth dilution | ATCC27853 | – | – | 5000 µg/mL
CC(C)Oc1c(NC(=O)c2ccc(NC(=O)[C@H](CC(N)=O)NC(=O)c3ccc(NC(=O)c4ccc(C#N)cc4)cc3)cc2)ccc(C(=O)N[C@@H]2CONC2=O)c1O | – | PA14 | – | – | > 64 µg/mL
CC[C@H]1OC(=O)[C@H](C)[C@@H](O[C@H]2C[C@@](C)(OC)[C@@H](O)[C@H](C)O2)[C@H](C)[C@@H](O[C@@H]2O[C@H](C)C[C@H](N(C)C)[C@H]2O)[C@](C)(O)C[C@@H](C)CN(C)[C@H](C)[C@@H](O)[C@]1(C)O | broth dilution | – | – | – | 100 µg/mL
CN(C)[C@@H]1C(O)=C(C(N)=O)C(=O)[C@@]2(O)C(O)=C3C(=O)c4c(cc5ccc(CN6CC(F)C6)cc5c4O)C[C@H]3C[C@@H]12 | broth dilution | ATCC27853 | – | – | 32 µg/mL
c1ccc(NCc2ccc(Oc3ccccn3)cc2)cc1 | – | – | – | – | > 25 µg/mL
CC1(C)SC2C(NC(=O)C(NC(=O)C3=C(O)C(Cc4ccc(O)cc4)NC3=O)c3ccccc3)C(=O)N2C1C(=O)O (stereo not shown) | – | – | – | – | 25 µg/mL
CC(C)CNc1nc(Cl)c2c(c1O)C(=O)C1=C(O)[C@]3(O)C(=O)C(C(N)=O)=C(O)[C@@H](N(C)C)[C@@H]3C[C@@H]1C2.Cl.Cl.Cl | broth dilution | ATCC27853 | – | – | > 32 µg/mL
Cc1ccc(C)n1-c1ccc(C(=O)NNC=O)cc1 | broth dilution | ATCC10145 | 18 h | – | 125 µg/mL
CC(C)Oc1c(NC(=O)c2ccc(NC(=O)[C@H](CC(N)=O)NC(=O)c3ccc(NC(=O)CCc4ccc(C#N)cc4)cc3)cc2)ccc(C(=O)Nc2ccc(C(=O)O)cc2)c1O | – | PA14 | – | – | > 64 µg/mL
CCCc1nc(Cl)c2c(c1O)C(=O)C1=C(O)[C@]3(O)C(=O)C(C(N)=O)=C(O)[C@@H](N(C)C)[C@@H]3C[C@@H]1C2.Cl | broth dilution | ATCC27853 | – | – | > 32 µg/mL
COc1c(C)c(OC(C)=O)c(C)c(O)c1C(=O)/C=C/c1ccccc1 | broth dilution | ATCC27853 | – | – | 5000 µg/mL
CC(C)Oc1c(NC(=O)c2ccc(NC(=O)[C@H](CC(N)=O)NC(=O)c3ccc(NC(=O)c4ccc([N+](=O)[O-])c(OC(C)C)c4O)cc3)cc2)ccc(C(=O)Nc2ccc(C(=O)O)cc2)c1O | – | PA14 | – | – | > 64 µg/mL
CCCCCCC/C=C/C(=O)N1C(=O)/C(=C(/C)O)C(=O)C1Cc1ccc(O)cc1 (stereo not shown) | – | PA01 | – | – | > 200 µg/mL
CC(=O)NCN1N=C(C)C(=NNn2c(-c3ccccc3)nc3ccccc3c2=O)C1=O | broth dilution | – | 24 h | – | 59.9 µM
CO[C@@H](C(N)=O)[C@H](NC(=O)c1ccc(NC(=O)c2ccc(C#N)cc2)cc1)C(=O)Nc1ccc(C(=O)Nc2ccc(C(=O)Nc3ccc(C(=O)O)cc3)c(O)c2OC(C)C)cc1 | – | PA14 | – | – | 0.5 µg/mL
C/C(O)=C1\C(=O)C(CC(C)C)N(C(=O)CCCCCc2ccccc2)C1=O (stereo not shown) | – | PA01 | – | – | > 200 µg/mL
COc1cc(Cc2cnc(N)nc2N)cc(OC)c1OC | broth dilution | – | 24 h | – | 8 µg/mL
CN(C)CC(C)(C)CNc1nc(F)c2c(c1O)C(=O)C1=C(O)[C@]3(O)C(=O)C(C(N)=O)=C(O)[C@@H](N(C)C)[C@@H]3C[C@@H]1C2.Cl | broth dilution | ATCC27853 | – | – | 32 µg/mL
CN(C)[C@@H]1C(O)=C(C(N)=O)C(=O)[C@@]2(O)C(O)=C3C(=O)c4c(O)cccc4[C@@](C)(O)[C@H]3C[C@@H]12 | – | ATCC27853 | – | – | 8 µg/mL
Cc1ccc(C)n1-c1ccc(-c2nnc(-c3c(Cl)cccc3Cl)[nH]2)cc1 | broth dilution | ATCC10145 | 18 h | – | 62.5 µg/mL
CC(C)Nc1nc(Cl)c2c(c1O)C(=O)C1=C(O)[C@]3(O)C(=O)C(C(N)=O)=C(O)[C@@H](N(C)C)[C@@H]3C[C@@H]1C2.Cl.Cl.Cl | broth dilution | ATCC27853 | – | – | > 32 µg/mL
CC(C)Oc1c(NC(=O)c2ccc(NC(=O)[C@H](CC(N)=O)NC(=O)c3ccc(NC(=O)c4ccc([N+](=O)[O-])cc4)cc3)cc2)ccc(C(=O)Nc2ccc(C(=O)O)c(F)c2)c1O | – | PA14 | – | – | > 64 µg/mL
O=C(CCCCCCCC[P+](c1ccccc1)(c1ccccc1)c1ccccc1)Nc1ccc(O)c(O)c1.[Br-] | broth dilution | ATCC27853 | 18 h | – | > 32 µg/mL
O=c1cc(-c2ccc(O)c(O)c2)oc2cc(O)cc(O)c12 | broth dilution | PAO1 | – | – | 256 µg/mL
